pIC50: −log10 of the molar value. ≈ marks a conversion by molar mass, not a printed value. Calls of active or inactive are those of the source. No cut-off for these calls is given here.
What was measured:
Trypanosoma cruzi [1] = experiment: Antitrypanosomal activity against intracellular Trypanosoma cruzi infected in human U2OS cells assessed as parasite growth inhibition incubated for 72 hrs by confocal microscopy; assay type: functional, organism-based
[2] = Kinetic solubility of compound in aqueous buffer at pH 6.8 incubated for 16 to 24 hrs by HPLC analysis; assay type: physicochemical; details: time 16-24 hrs, read-out: Kinetic_solubility
[3] = Intrinsic clearance in human liver microsomes at 1 uM incubated for 15 to 30 mins by LC/MS/MS analysis; assay type: ADME, Microsome; details: time 15-30 min
[4] = Permeability of compound incubated for 3 hrs by PAMPA assay; assay type: ADME; details: read-out: permeability
[5] = Intrinsic clearance in mouse liver microsomes at 1 uM incubated for 15 to 30 mins by LC/MS/MS analysis; assay type: ADME, Microsome; details: time 15-30 min
[6] = Selectivity index, ratio of IC50 for human U2OS cells to IC50 for intracellular Trypanosoma cruzi infected in human U2OS cells; assay type: toxicity, cell-based; details: for selectivity ratio: U2OS cells, read-out: Selectivity Index
How it was run: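 Host U2OS cell counts and intracellular parasite infection ratio were read from the same 72 h DRAQ5-stained confocal imaging assay. CC50 and EC50 came from 4-parameter logistic fits, and the selectivity index is their ratio.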

Trypanosoma cruzi [7] = experiment: Inhibition of Trypanosoma cruzi CYP51 upto 100 uM by fluorescence based assay
Trypanosoma cruzi [8] = experiment: Antitrypanosomal activity against acute-stage Trypanosoma cruzi CL Brener infected in BALB/c mouse assessed as reduction in parasite burden at 50 mg/kg, po bid administered for 5 days measured after 14 days by bioluminescence imaging based analysis; assay type: functional, organism-based; details: time 14.0 day
[9] = Selectivity index, ratio of IC50 for human THP-1 cells to IC50 for Leishmania donovani infected in human THP-1 cells; assay type: toxicity, cell-based; details: read-out: Selectivity Index

CC1CCN(c2nc(-c3ccccn3)nc3ccccc23)CC1
pIC50 (Trypanosoma cruzi [1]; Trypanosoma cruzi, U2OS, 72 h): 6.39 | solubility kinetic [2]: 59 µg/mL (≈ 194 µM) | CLint [3]: 112 µL/min/mg | Papp at 3 h [4]: 44.1 ×10⁻⁶ cm/s | intrinsic clearance (CLint) [5]: > 500 µL/min/mg

c1ccc(-c2nc(N3CCN(c4ccccn4)CC3)c3ccccc3n2)nc1
pIC50 (Trypanosoma cruzi [1]; Trypanosoma cruzi, U2OS, 72 h): 5.48 | selectivity ratio [6]: 6.4

Cc1cccnc1CNc1nc(-c2ccccn2)nc2ccccc12
pIC50 (Trypanosoma cruzi [1]; Trypanosoma cruzi, U2OS, 72 h): 5.80 | selectivity ratio [6]: 15

Fc1ccc(C2CCN(c3nc(-c4ccccn4)nc4ccccc34)C2)cc1 (configuration not stated)
pIC50 (Trypanosoma cruzi [1]; Trypanosoma cruzi, U2OS, 72 h): 6.39 | inhibition (Trypanosoma cruzi [7]): inactive | intrinsic clearance (CLint) [5]: > 500 µL/min/mg | selectivity ratio [6]: 9.2

c1ccc(-c2nc(N3CCCCC3)c3ccccc3n2)nc1
pIC50 (Trypanosoma cruzi [1]; Trypanosoma cruzi, U2OS, 72 h): 6.05

Cn1ncc2nc(-c3ccccn3)nc(N3CCC(c4ccccn4)C3)c21 (configuration not stated)
pIC50 (Trypanosoma cruzi [1]; Trypanosoma cruzi, U2OS, 72 h): 5.74 | solubility kinetic [2]: 99 µg/mL (≈ 277 µM) | Papp at 3 h [4]: 17.1 ×10⁻⁶ cm/s | selectivity ratio [6]: 2.9

c1ccc(-c2nc(N3CCC(c4ccccn4)C3)c3ccccc3n2)nc1 (racemic)
Activity (Trypanosoma cruzi [8]): inactive

c1ccc(-c2nc(N3CCc4ncccc4C3)c3ccccc3n2)nc1
pIC50 (Trypanosoma cruzi [1]; Trypanosoma cruzi, U2OS, 72 h): 5.04 | selectivity ratio [6]: 5.5

Cc1cccc(CNc2nc(-c3ccccn3)nc3ccccc23)n1
pIC50 (Trypanosoma cruzi [1]; Trypanosoma cruzi, U2OS, 72 h): 5.62 | selectivity ratio [6]: 21

Cc1cccc(N2CCN(c3nc(-c4ccccn4)nc4ccccc34)CC2)n1
pIC50 (Trypanosoma cruzi [1]; Trypanosoma cruzi, U2OS, 72 h): 5.72 | selectivity ratio [6]: 7

CCn1cc2nc(-c3ccccn3)nc(N3CCC(c4ccccn4)C3)c2n1 (configuration not stated)
pIC50 (Trypanosoma cruzi [1]; Trypanosoma cruzi, U2OS, 72 h): 7.00 | solubility kinetic [2]: 94 µg/mL (≈ 253 µM) | CLint [3]: < 1 µL/min/mg | Papp at 3 h [4]: 22 ×10⁻⁶ cm/s | intrinsic clearance (CLint) [5]: 70 µL/min/mg | selectivity ratio [6]: 2.8

Cn1cc(CNc2nc(-c3ccccn3)nc3ccccc23)cn1
pIC50 (Trypanosoma cruzi [1]; Trypanosoma cruzi, U2OS, 72 h): 5.02 | selectivity ratio [6]: 5.2

OC1(c2ccccc2)CCN(c2nc(-c3ccccn3)nc3ccccc23)CC1
pIC50 (Trypanosoma cruzi [1]; Trypanosoma cruzi, U2OS, 72 h): 5.48 | selectivity ratio [6]: 15

c1ccc(-c2nc(N3CCC(c4ccccn4)C3)c3ccccc3n2)nc1 (stereo in doubt; 85-tR1)
pIC50 (Trypanosoma cruzi [1]; u2os): 5.96 | Selectivity Index [6]: 4.2

Cn1ccc2nc(-c3ccccn3)nc(N3CCC(c4ccccn4)C3)c21 (configuration not stated)
pIC50 (Trypanosoma cruzi [1]; Trypanosoma cruzi, U2OS, 72 h): 6.25 | solubility kinetic [2]: 90 µg/mL (≈ 253 µM) | Papp at 3 h [4]: 21.9 ×10⁻⁶ cm/s | selectivity ratio [6]: 16

c1ccc(N2CCN(c3nc(-c4ccccn4)nc4ccccc34)CC2)cc1
pIC50 (Trypanosoma cruzi [1]; Trypanosoma cruzi, U2OS, 72 h): 6.37 | solubility kinetic [2]: 15 µg/mL (≈ 40.8 µM) | CLint [3]: 95 µL/min/mg | Papp at 3 h [4]: 29.1 ×10⁻⁶ cm/s | intrinsic clearance (CLint) [5]: > 500 µL/min/mg

c1ccc(CCNc2nc(-c3ccccn3)nc3ccccc23)cc1
pIC50 (Trypanosoma cruzi [1]; Trypanosoma cruzi, U2OS, 72 h): 7.10

c1ccc(-c2nc(N3CCc4cccnc4C3)c3ccccc3n2)nc1
pIC50 (Trypanosoma cruzi [1]; Trypanosoma cruzi, U2OS, 72 h): 5.13 | selectivity ratio [6]: 4.9

CCn1ncc2c(N3CCC(c4ccccn4)C3)nc(-c3ccccn3)nc21 (configuration not stated)
pIC50 (Trypanosoma cruzi [1]; Trypanosoma cruzi, U2OS, 72 h): 4.74 | selectivity ratio [6]: 2.8

Cc1ccc(Nc2nc(-c3ccccn3)nc3ccccc23)nc1
pIC50 (Trypanosoma cruzi [1]; Trypanosoma cruzi, U2OS, 72 h): 7.00 | selectivity ratio [6]: < 1

c1ccc(-c2nc(N3CCCC(c4ccccn4)C3)c3ccccc3n2)nc1 (configuration not stated)
pIC50 (Trypanosoma cruzi [1]; Trypanosoma cruzi, U2OS, 72 h): 5.89 | selectivity ratio [6]: 7.3

Cc1nc(-c2ccccn2)nc(NCc2ccccc2)c1Cl
pIC50 (Trypanosoma cruzi [1]; Trypanosoma cruzi, U2OS, 72 h): < 4.30 | selectivity ratio [9]: > 2.5

Cn1ccnc1CNc1nc(-c2ccccn2)nc2ccccc12
pIC50 (Trypanosoma cruzi [1]; Trypanosoma cruzi, U2OS, 72 h): 5.48 | selectivity ratio [6]: 14

c1ccc(-c2nc(N3CCc4nc[nH]c4C3)c3ccccc3n2)nc1
pIC50 (Trypanosoma cruzi [1]; Trypanosoma cruzi, U2OS, 72 h): 4.68 | selectivity ratio [6]: 2.3

c1ccc(-c2nc(N3CCC(c4ccccn4)C3)c3ccccc3n2)nc1 (stereo in doubt; 85-tR2)
pIC50 (Trypanosoma cruzi [1]; u2os): 6.02 | Selectivity Index [6]: 6.4

O=S(=O)(c1cccs1)N1CCc2nc(-c3ccccn3)nc(N3CCCCCC3)c2C1
pIC50 (Trypanosoma cruzi [1]; Trypanosoma cruzi, U2OS, 72 h): 6.07 | selectivity ratio [6]: > 58

Cc1ccc(Nc2nc(-c3ccccn3)nc3ccccc23)cn1
pIC50 (Trypanosoma cruzi [1]; Trypanosoma cruzi, U2OS, 72 h): 4.51 | selectivity ratio [6]: 1.6

Cc1ccc(Nc2nc(-c3ccccn3)nc3ccccc23)cc1
pIC50 (Trypanosoma cruzi [1]; Trypanosoma cruzi, U2OS, 72 h): 6.92

COc1ccc(Nc2nc(-c3ccccn3)nc3ccccc23)cc1
pIC50 (Trypanosoma cruzi [1]; Trypanosoma cruzi, U2OS, 72 h): 5.92

c1ccc(-c2nc(N3CCCC3)c3ccccc3n2)nc1
pIC50 (Trypanosoma cruzi [1]; Trypanosoma cruzi, U2OS, 72 h): 5.96 | selectivity ratio [6]: 8.6

N#CC1CCN(c2nc(-c3ccccn3)nc3ccccc23)C1 (configuration not stated)
pIC50 (Trypanosoma cruzi [1]; Trypanosoma cruzi, U2OS, 72 h): 5.15 | selectivity ratio [6]: 7.2

N#CC1CCCN(c2nc(-c3ccccn3)nc3ccccc23)C1 (configuration not stated)
pIC50 (Trypanosoma cruzi [1]; Trypanosoma cruzi, U2OS, 72 h): 4.74 | selectivity ratio [6]: 2.7

CCn1ncc2nc(-c3ccccn3)nc(N3CCC(c4ccccn4)C3)c21 (configuration not stated)
pIC50 (Trypanosoma cruzi [1]; Trypanosoma cruzi, U2OS, 72 h): 5.92 | selectivity ratio [6]: 2.7
